# Measured values taken from paper PMC11861226 (Journal of Cancer Research and Clinical Oncology, 2025).
# What was measured:
# [1] = ref Lamba et al. [2021]; Kondo et al. [2022]; Järvinen et al. [2023]; cited from earlier work
# [2] = ^68Ga-DOTA-PSMA micro-PET/CT imaging of 22Rv1 xenograft mice; assay type: in vivo, mouse; settings: mouse, tumor / non-tumor (muscle), iv, 3.7 MBq, total radioactivity
# Outline: (§1)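 Tracer was labelled with ⁶⁸Ga (generator eluted with 0.1 mol/l HCl) in sodium acetate buffer, pH 3–4, at 95 °C for 15 min. Male six-week-old nude mice bearing 22Rv1 xenografts received 3.7 MBq via the tail vein. Animal PET/CT imaging followed at multiple time points after injection to track tracer accumulation in tumour and surrounding organs.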
# 22Rv1 Xenograft Mice = test: as above; assay type: in vivo, mouse; settings: PET/CT imaging, 22Rv1 tumor
# Outline: as §1
# [3] = ^68Ga-DOTA-PSMA organ biodistribution by γ-counter, 22Rv1 xenograft mice; assay type: in vivo; settings: mouse, tumor, iv, 3.7 MBq, total radioactivity
# Outline: (§2)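 Male six-week-old SPF nude mice: normal (n = 15), 22Rv1 xenograft (n = 12) or PC-3 xenograft (n = 12), with three animals per time point. Each received 3.7 MBq i.v. via the tail vein. Tracer was labelled with ⁶⁸Ga (generator eluted with 0.1 mol/l HCl) in sodium acetate, pH 3–4, at 95 °C for 15 min. Mice were killed by cervical dislocation; organs were excised, weighed and γ-counted for %ID/g. Mean ± SD.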
# [4] = ^68Ga-DOTA-PSMA organ biodistribution by γ-counter, PC-3 xenograft mice; assay type: in vivo; settings: mouse, tumor, iv, 3.7 MBq, total radioactivity
# Outline: as §2
# [5] = tested on: glioblastoma cancer cell nuclei; settings: glioblastoma patients; ref Ho et al. [2022]; cited from earlier work
molecule,measurement,setting,value
"N[C@@H](Cc1ccc(B(O)O)cc1)C(=O)O [BPA, Boronophenylalanine]",water solubility,[1],poor water solubility
"O=C(O)CC[C@H](NC(=O)N[C@@H](CCCCNC(=O)[C@H](Cc1ccc2ccccc2c1)NC(=O)CCCCCNC(=O)CN1CCN(CC(=O)O)CCN(CC(=O)O)CCN(CC(=O)O)CC1)C(=O)O)C(=O)O [^68Ga-DOTA-PSMA, metal not drawn]",tissue to tissue ratio at 2 h,[2],6.95 ± 0.6
same,time of peak radiotracer uptake post-injection,22Rv1 Xenograft Mice,2 h
same,tissue uptake at 2 h,[3],27.1 ± 2.55 %ID/g
same,tissue uptake at 2 h,[4],6.23 ± 0.79 %ID/g
O=C([O-])CN(CCN(CC(=O)[O-])CC(=O)O)CCN(CC(=O)[O-])CC(=O)O.[Gd+3] [^157Gd-DTPA],cancer cell nuclei found to contain the agent,[5],6.1%
Sodium mercaptoundecahydro-closo-dodecaborate [BSH],water solubility,[1],more water-soluble
